According to ChEMBL document CHEMBL2146415, “Antibacterial activities of Groebke-Blackburn-Bienaymé-derived imidazo[1,2-a]pyridin-3-amines” (Bioorg Med Chem, 2012):
In brackets after ≈: the same amount, converted by molar mass. Activity calls are given as the source filed them. The rule behind the calls is not given here.

Columns and labels:
[1] = tested on: Staphylococcus aureus; assay: Bacteriostatic activity against methicillin resistant Staphylococcus aureus ATCC 33591 by CLSI broth microdilution method; type: functional
[2] = tested on: Staphylococcus aureus; assay: Bactericidal activity against methicillin resistant Staphylococcus aureus ATCC 33591 by broth microdilution method; type: functional, organism-based
How it was run: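 MBC by microdilution subculture: 0.5 μL from each well of the parent MIC plate (MRSA ATCC 33591) diluted into 80 μL fresh Mueller-Hinton broth, incubated overnight at 37°C, absorbance read at 600 nm.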

[3] = tested on: Staphylococcus aureus; assay: Bacteriostatic activity against wild type Staphylococcus aureus ATCC 13709 by CLSI broth microdilution method; type: functional
How it was run: (§1)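 MIC was determined by CLSI broth microdilution in non-cation-supplemented Mueller-Hinton broth, using OD600 0.5 cultures diluted 10-fold and 2-fold compound dilutions, overnight at 37°C, A600 read-out.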

[4] = tested on: Staphylococcus aureus; assay: Bacteriostatic activity against wild type Staphylococcus aureus ATCC 13709 at 100 ug/mL by CLSI broth microdilution method; type: functional, organism-based
[5] = biological target: T1, Toll-like receptor 7 (Homo sapiens) (UniProt Q9NYK1); assay: Antagonist activity at TLR7 expressed in HEK293 cells co-transfected with NF-kappaB/sAP gene assessed as inhibition of gardiquimod-induced NF-kappaB activation up to 250 uM by reporter gene assay; type: functional, cell-based
T1 sequence (whole entry): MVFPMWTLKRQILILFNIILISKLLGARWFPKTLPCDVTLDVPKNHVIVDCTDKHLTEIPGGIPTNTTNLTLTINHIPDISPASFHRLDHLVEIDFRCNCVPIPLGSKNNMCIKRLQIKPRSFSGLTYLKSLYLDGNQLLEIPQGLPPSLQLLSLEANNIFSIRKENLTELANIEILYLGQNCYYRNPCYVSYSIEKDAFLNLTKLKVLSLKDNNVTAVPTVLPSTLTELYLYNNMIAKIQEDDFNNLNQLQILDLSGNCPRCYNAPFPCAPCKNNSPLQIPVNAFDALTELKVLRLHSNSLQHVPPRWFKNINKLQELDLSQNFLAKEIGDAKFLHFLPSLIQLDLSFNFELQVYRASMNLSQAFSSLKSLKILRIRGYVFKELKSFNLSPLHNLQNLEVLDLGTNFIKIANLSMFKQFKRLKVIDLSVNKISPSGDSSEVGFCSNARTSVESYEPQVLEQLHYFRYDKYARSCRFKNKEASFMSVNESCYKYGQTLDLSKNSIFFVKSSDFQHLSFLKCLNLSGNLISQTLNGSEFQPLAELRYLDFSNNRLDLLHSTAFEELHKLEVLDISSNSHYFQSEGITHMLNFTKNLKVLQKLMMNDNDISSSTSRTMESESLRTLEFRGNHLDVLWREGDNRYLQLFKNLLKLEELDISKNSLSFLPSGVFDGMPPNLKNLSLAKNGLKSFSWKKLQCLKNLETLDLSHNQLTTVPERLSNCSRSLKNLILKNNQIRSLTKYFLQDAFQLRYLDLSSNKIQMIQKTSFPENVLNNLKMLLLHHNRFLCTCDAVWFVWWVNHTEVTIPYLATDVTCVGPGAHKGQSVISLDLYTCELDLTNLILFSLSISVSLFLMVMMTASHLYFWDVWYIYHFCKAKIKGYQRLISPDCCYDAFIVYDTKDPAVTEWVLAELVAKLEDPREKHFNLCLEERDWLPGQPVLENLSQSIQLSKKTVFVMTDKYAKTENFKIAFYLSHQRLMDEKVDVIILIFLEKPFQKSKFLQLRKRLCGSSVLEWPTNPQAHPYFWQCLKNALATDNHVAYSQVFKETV

[6] = biological target: T1, Toll-like receptor 7 (Homo sapiens); assay: Agonist activity at human TLR7 expressed in HEK293 cells co-transfected with NF-kappaB/sAP gene assessed as induction of NF-kappaB activation up to 250 uM by reporter gene assay; type: functional, cell-based
[7] = Chemical stability in aqueous solution of the compound assessed as N-dealkylated compound formation after 2 weeks by LC-MS analysis; type: physicochemical; details: buffer, 336 h
[8] = tested on: Staphylococcus epidermidis; assay: Bacteriostatic activity against coagulase negative Staphylococcus epidermidis ATCC 35983 by CLSI broth microdilution method; type: functional; how it was run: as §1
[9] = tested on: Streptococcus pyogenes; assay: Bacteriostatic activity against Streptococcus pyogenes clinical isolate by CLSI broth microdilution method; type: functional; how it was run: as §1
[10] = tested on: Escherichia coli; assay: Antibacterial activity against Escherichia coli ATCC 9637 in presence of 6.6 ug/mL polymyxin B […]; type: functional, organism-based
How it was run: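 Broth microdilution per CLSI. Mid-log cultures in non-cation-supplemented Mueller-Hinton broth were adjusted to OD600 0.5, diluted 10-fold, and added to equal volumes of 2-fold serially diluted compound. Plates were sealed and incubated overnight at 37°C, then read at A600. MIC was the lowest concentration inhibiting growth. Reference antibiotics were run alongside.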

SMILES | MIC [3] [mg/L] | Activity [4] | Activity [5] | Activity [6] | also measured
CC(C)(C)CC(C)(C)Nc1c(-c2c3ccccc3cc3ccccc23)nc2ccccn12 | 3.91 (≈ 9.27 µM) |  |  |  | MIC [1]: 3.91 mg/L (≈ 9.27 µM); Activity [2]: inactive
c1ccc(CNc2c(Cc3ccccc3)nc3cnccn23)cc1 |  | inactive | inactive | inactive | 
CN(C)CCCNc1ccc2nc(-c3c4ccccc4cc4ccccc34)c(NC(C)(C)CC(C)(C)C)n2c1.Cl |  |  |  |  | Stability [7]: Unstable
c1ccc2c(-c3nc4ccccn4c3NC3CCCCC3)c3ccccc3cc2c1 | 3.91 (≈ 9.99 µM) |  | inactive | inactive | MIC [1]: 3.91 mg/L (≈ 9.99 µM); MIC [8]: 7.81 mg/L (≈ 19.9 µM); MIC [9]: < 10 mg/L
CN(C)CCCNc1c2ccccc2c(-c2nc3ccccn3c2NC(C)(C)CC(C)(C)C)c2ccccc12.Cl |  |  |  |  | Stability [7]: Unstable
Clc1nccn2c(NC3CCCCC3)c(-c3c4ccccc4cc4ccccc34)nc12 |  | inactive |  |  | 
CC(C)(C)Nc1c(Cc2ccccc2)nc2ccccn12 |  | inactive | inactive | inactive | 
Cc1cccc(Cl)c1Nc1c(-c2c3ccccc3cc3ccccc23)nc2ccccn12 |  | inactive |  |  | 
CC(C)(C)Nc1c(-c2c3ccccc3cc3ccccc23)nc2ccc(Br)cn12 | 15.6 (≈ 35.2 µM) |  |  |  | 
CC(C)(C)Nc1c(-c2cccc3ccccc23)nc2cnccn12 |  | inactive | inactive | inactive | 
CC(C)(C)Nc1c(-c2c3ccccc3c(Cl)c3ccccc23)nc2ccccn12 | 7.81 (≈ 19.5 µM) |  |  |  | 
CN(C)CCCNc1ccc2nc(-c3c4ccccc4cc4ccccc34)c(NC(C)(C)CC(C)(C)C)n2c1 | 3.91 (≈ 7.49 µM) |  |  |  | 
c1ccc(CNc2c(Cc3ccccc3)nc3ccccn23)cc1 |  | inactive | inactive | inactive | 
c1ccc(-c2nc3ccccn3c2NC2CCCCC2)cc1 |  | inactive | inactive | inactive | 
c1ccc(CNc2c(-c3c4ccccc4cc4ccccc34)nc3ccccn23)cc1 |  | inactive | inactive | inactive | 
c1ccc2c(-c3nc4ccccn4c3NC34CC5CC(CC(C5)C3)C4)c3ccccc3cc2c1 | 15.6 (≈ 35.2 µM) |  |  |  | 
CC(C)(C)Nc1c(-c2c3ccccc3c(NCCCCCCCCN)c3ccccc23)nc2ccccn12 | 7.81 (≈ 15.4 µM) |  |  |  | MIC [1]: 15.6 mg/L (≈ 30.8 µM)
CC(C)(C)CC(C)(C)Nc1c(-c2c3ccccc3c(Cl)c3ccccc23)nc2ccccn12 | 7.81 (≈ 17.1 µM) |  |  |  | 
CCCCNc1c(-c2c3ccccc3cc3ccccc23)nc2ccccn12 | 3.91 (≈ 10.7 µM) |  |  |  | MIC [1]: 7.81 mg/L (≈ 21.4 µM)
CC(C)(C)Nc1c(-c2ccccc2)nc2cnccn12 |  | inactive | inactive | inactive | 
Nc1cccn2c(NC3CCCCC3)c(-c3c4ccccc4cc4ccccc34)nc12 | 15.6 (≈ 38.4 µM) |  |  |  | 
CC(C)(C)Nc1c(-c2c3ccccc3cc3ccccc23)nc2ccc(NCCCCCCCCN)cn12 | 3.91 (≈ 7.7 µM) |  |  |  | MIC [1]: 7.81 mg/L (≈ 15.4 µM)
CCCCCCCCN(CCCCCCCC)c1c(-c2c3ccccc3cc3ccccc23)nc2ccccn12 | 31.2 (≈ 58.5 µM) |  |  |  | 
CC(C)(C)Nc1c(Cc2ccccc2)nc2cnccn12 |  | inactive | inactive | inactive | 
CC(C)Nc1c(-c2c3ccccc3cc3ccccc23)nc2ccccn12 | 15.6 (≈ 44.4 µM) |  |  |  | MIC [1]: 15.6 mg/L (≈ 44.4 µM)
c1ccc(-c2nc3cnccn3c2NC2CCCCC2)cc1 |  | inactive | inactive | inactive | 

SMILES | MIC [3] [mg/L] | Activity [4] | Activity [5] | Activity [6] | also measured
c1ccc(CNc2c(-c3cccc4ccccc34)nc3ccccn23)cc1 | 15.6 (≈ 44.7 µM) |  | inactive | inactive | 
c1ccc(CNc2c(-c3ccccc3)nc3cnccn23)cc1 |  | inactive | inactive | inactive | 
Nc1c(-c2c3ccccc3cc3ccccc23)nc2ccccn12 |  | inactive |  |  | 
CC(C)(C)CC(C)(C)Nc1c(-c2cc3cccc4ccc5cccc2c5c43)nc2ccccn12 | 15.6 (≈ 35.1 µM) |  |  |  | 
C[Si](C)(C)CNc1c(-c2c3ccccc3cc3ccccc23)nc2ccccn12 | 15.6 (≈ 39.5 µM) |  |  |  | 
c1ccc(Cc2nc3ccccn3c2NC2CCCCC2)cc1 |  | inactive | inactive | inactive | 
c1ccc(CNc2c(-c3c4ccccc4cc4ccccc34)nc3cnccn23)cc1 |  | inactive | inactive | inactive | 
c1ccc(Cc2nc3cnccn3c2NC2CCCCC2)cc1 |  | inactive | inactive | inactive | 
c1ccc(CNc2c(-c3cccc4ccccc34)nc3cnccn23)cc1 |  | inactive | inactive | inactive | 
c1ccc2c(-c3nc4ncccn4c3NC3CCCCC3)c3ccccc3cc2c1 | 15.6 (≈ 39.8 µM) |  |  |  | 
CN(C)CCCNc1c2ccccc2c(-c2nc3ccccn3c2NC(C)(C)CC(C)(C)C)c2ccccc12 | 3.91 (≈ 7.49 µM) |  |  |  | 
c1ccc2c(-c3nc4ccccn4c3NC3CCCCC3)cccc2c1 | 7.81 (≈ 22.9 µM) |  | inactive | inactive | MIC [1]: 15.6 mg/L (≈ 45.7 µM)
CC(C)(C)CC(C)(C)Nc1c(-c2ccc(-c3ccccc3)cc2)nc2ccccn12 |  | inactive |  |  | 
c1ccc2c(-c3nc4cnccn4c3NC3CCCCC3)cccc2c1 |  | inactive | inactive | inactive | 
CC(C)(C)Nc1c(-c2cccc3ccccc23)nc2ccccn12 | 62.5 (≈ 198 µM) |  | inactive | inactive | MIC [1]: 31.2 mg/L (≈ 99.1 µM); MIC [9]: < 10 mg/L
CCCCCCCCNc1c(-c2c3ccccc3cc3ccccc23)nc2ccccn12 | 7.81 (≈ 18.5 µM) |  |  |  | 
CC(C)(C)CC(C)(C)Nc1c(-c2cc3ccccc3c3ccccc23)nc2ccccn12 | 7.81 (≈ 18.5 µM) |  |  |  | 
c1ccc2c(-c3nc4cnccn4c3NC3CCCCC3)c3ccccc3cc2c1 | 7.81 (≈ 19.9 µM) |  | inactive | inactive | 
c1ccc(CNc2c(-c3ccccc3)nc3ccccn23)cc1 |  | inactive | inactive | inactive | 
CC(C)(C)Nc1c(-c2c3ccccc3cc3ccccc23)nc2ccccn12 | 3.91 (≈ 10.7 µM) |  | inactive | inactive | MIC [1]: 3.91 mg/L (≈ 10.7 µM); MIC [8]: 7.81 mg/L (≈ 21.4 µM); MIC [9]: < 10 mg/L; Activity [2]: inactive; Activity [10]: inactive
CC(C)(C)Nc1c(-c2c3ccccc3cc3ccccc23)nc2cnccn12 |  | inactive | inactive | inactive | 
CC(C)(C)CC(C)(C)Nc1c(-c2c3ccccc3cc3ccccc23)nc2ccc(Br)cn12 | 15.6 (≈ 31.2 µM) |  |  |  | 
O=C(Nc1c(-c2c3ccccc3cc3ccccc23)nc2ccccn12)C(F)(F)F | 62.5 (≈ 154 µM) |  |  |  | 
CCCCCNc1c(-c2c3ccccc3cc3ccccc23)nc2ccccn12 | 3.91 (≈ 10.3 µM) |  |  |  | MIC [1]: 7.81 mg/L (≈ 20.6 µM)
CCCC(C)Nc1c(-c2c3ccccc3cc3ccccc23)nc2ccccn12 (configuration not stated) | 7.81 (≈ 20.6 µM) |  |  |  | MIC [1]: 3.91 mg/L (≈ 10.3 µM)
COc1ccc(Nc2c(-c3c4ccccc4cc4ccccc34)nc3ccccn23)cc1 |  | inactive |  |  | 
